The results in this text go back to ChEMBL document CHEMBL4251543, “Identification of potent tricyclic prodrug S1P1 receptor modulators” (Medchemcomm, 2017).

The term pEC50 denotes −log10 of the EC50, conventionally taken in molar units. Broadly, the Emax is the greatest response seen or fitted, relative to the assay's reference. The half-life is the time in which the quantity being followed falls by half.

Series [1] has as its target Sphingosine 1-phosphate receptor 1 (Homo sapiens, UniProt P21453). The series is described as follows: Agonist activity at human S1P1 receptor expressed in CHO cell membranes after 45 mins by [35S]GTPgammaS binding assay. The series is classed as functional. In outline: (§1)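 Membranes from S1P1/CHO or EDG3-Ga15-bla HEK293T cells (final protein 3 µg/well) incubated with compound (11-point, 3-fold dilution) and [35S]GTP 0.2 nM final in 20 mM HEPES pH 7.5, 10 mM MgCl2, 150 mM NaCl, 1 mM EGTA, 1 mM DTT, 10 µM GDP, 0.1% fatty acid free BSA, 10 µg/ml saponin, 45 min at room temperature. Filter capture, scintillation counting; EC50 taken at 50% of each compound's Ymax.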

Series [2] has as its target Sphingosine 1-phosphate receptor 3 (Homo sapiens, UniProt Q99500). The series is described as follows: Agonist activity at human EDG3-Ga15-bla expressed in HEK293T cells after 45 mins by [35S]GTPgammaS binding assay. The series is classed as functional, cell-based. Put shortly:
as §1

Series [3] deals with Rattus norvegicus. The series is described as follows: Immunosuppressive activity in Lewis rat assessed as reduction in blood lymphocytes count at 2 mg/kg, po after 4 hrs relative to control. The series is classed as functional. On the set-up: scale not given: the % may be the effect or the level left. Put shortly:
(§2)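 Oral dosing in Lewis rats, with PEG300 as vehicle, given as solution or suspension adjusted for free test article if salt forms are used. Blood sampled at several time points. Lymphocytes counted on a hematology analyzer. Result is the reduction in circulating lymphocyte percentage versus the vehicle group at each time, averaged per group (n = 2).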

Series [4] is described as follows: Prodrug conversion in Lewis rat blood assessed as parent compound levels at 2 mg/kg, po after 4 hrs. The series is classed as ADME, organism-based. The settings on record: in vivo, read-out: Drug metabolism.
Series [5] is described as follows: Prodrug conversion in Lewis rat blood assessed as formation phosphate metabolite at 2 mg/kg, po after 4 hrs. The series is classed as ADME, organism-based. The settings on record: in vivo.
Series [6] concerns Rattus norvegicus. Kind of series: Immunosuppressive activity in Lewis rat assessed as reduction in blood lymphocytes count at 2 mg/kg, po after 24 hrs relative to control. Details: scale not given: the % may be the effect or the level left. The class given is functional. In outline: as §2
Series [7] can be described thus: Prodrug conversion in Lewis rat blood assessed as parent compound levels at 2 mg/kg, po after 24 hrs. The series is classed as ADME, organism-based. The settings on record: in vivo, read-out: Drug metabolism.
A short description of series [8]: Prodrug conversion in Lewis rat blood assessed as formation phosphate metabolite at 2 mg/kg, po after 24 hrs. To be noted: in vivo. The class given is ADME, organism-based.
Series [9] has as its system Rattus norvegicus. The series is described as follows: Immunosuppressive activity in Lewis rat assessed as reduction in blood lymphocytes count at 2 mg/kg, po after 48 hrs relative to control. The class given is functional. Details: scale not given: the % may be the effect or the level left. Put shortly: as §2
Series [10] can be described thus: Prodrug conversion in Lewis rat blood assessed as parent compound levels at 2 mg/kg, po after 48 hrs. The series is classed as ADME, organism-based. To be noted: in vivo, read-out: Drug metabolism.
The nature of series [11]: Prodrug conversion in Lewis rat blood assessed as formation phosphate metabolite at 2 mg/kg, po after 48 hrs. The class given is ADME, organism-based. To be noted: in vivo.
The nature of series [12]: Half life in Lewis rat at 2 mg/kg, po after 72 hrs. The series is classed as ADME, organism-based. To be noted: in vivo.
Series [13] has as its system Cardiac muscle cell. The series is described as follows: Toxicity in human inducible pluripotent stem cell derived cardiomyocytes assessed as reduction in beating rate at 1 nM after 20 mins by multi-electrode array electrophysiology study. The class given is cell-based. Details: scale not given: the % may be the effect or the level left. To be noted: 0.001 µM. Put shortly:
(§3)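 hiPSC cardiomyocytes were grown 7 days at 7% CO2 on gelatin, then co-cultured with 10% cardiac fibroblasts for 7 days on laminin-coated 9-well MEA plates until they formed a beating monolayer. After 20-60 min equilibration at 37 °C, compound was added in maintenance medium (DMSO or NaOH vehicle below 0.1% or 30 µM). Field potentials were recorded at 10 kHz from 28 electrodes/well for at least 2 h. Reported as mean change in beating rate versus control, mean ± SD of ≥3 experiments.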

The subject of series [14] is Cardiac muscle cell. The series is described as follows: Toxicity in human inducible pluripotent stem cell derived cardiomyocytes assessed as reduction in beating rate at 10 nM after 20 mins by multi-electrode array electrophysiology study. The settings on record: 0.01 µM. Details: scale not given: the % may be the effect or the level left. The class given is cell-based. Put shortly: as §3

pEC50: −log10 of the molar value.

Chain of Sphingosine 1-phosphate receptor 1 (P21453 whole entry): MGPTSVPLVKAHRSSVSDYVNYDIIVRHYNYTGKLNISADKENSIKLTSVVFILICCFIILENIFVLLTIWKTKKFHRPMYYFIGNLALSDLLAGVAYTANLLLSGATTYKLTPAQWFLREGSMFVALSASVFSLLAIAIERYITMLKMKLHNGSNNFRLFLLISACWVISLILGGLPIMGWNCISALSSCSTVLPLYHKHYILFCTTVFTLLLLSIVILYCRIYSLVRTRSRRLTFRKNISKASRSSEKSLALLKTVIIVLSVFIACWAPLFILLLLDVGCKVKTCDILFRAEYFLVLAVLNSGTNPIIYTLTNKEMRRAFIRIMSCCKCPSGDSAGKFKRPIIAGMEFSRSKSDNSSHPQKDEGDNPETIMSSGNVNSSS
Chain of Sphingosine 1-phosphate receptor 3 (Q99500 whole entry): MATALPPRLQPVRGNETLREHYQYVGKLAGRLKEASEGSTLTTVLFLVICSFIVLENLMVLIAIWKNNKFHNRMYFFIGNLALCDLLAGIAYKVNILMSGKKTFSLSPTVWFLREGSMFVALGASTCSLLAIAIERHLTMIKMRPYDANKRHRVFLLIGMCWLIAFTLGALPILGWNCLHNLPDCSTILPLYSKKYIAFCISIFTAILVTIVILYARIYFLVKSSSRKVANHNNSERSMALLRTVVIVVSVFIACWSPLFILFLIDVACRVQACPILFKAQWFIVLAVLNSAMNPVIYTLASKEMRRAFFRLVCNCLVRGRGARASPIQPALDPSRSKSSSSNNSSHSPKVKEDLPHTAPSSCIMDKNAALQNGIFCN

Regarding `CCCCOCCOc1nc2c(s1)-c1ccc([C@H]3CC[C@](N)(COP(=O)(O)O)C3)cc1CC2`, in series [1], the negative logarithm of the EC50 (pEC50) was 9.00 and the maximum response (Emax) turned out to be 110%. For the same compound, in series [2], the pEC50 was 6.72.

`CCCCc1nc2c(s1)-c1ccc([C@H]3CC[C@](N)(CO)C3)cc1CC2`: the Activity in [3] came to 66%; in series [6] it was 48%; in series [9], 12%. Moreover, the concentration in series [4] was 77 nM; in series [7], 9.4 nM; in series [10], < 5 nM. The Drug metabolism is 97 nM in series [5], 8.2 nM in series [8] and < 5 nM in series [11]. Besides, in [12], the half-life was < 4 h.

In the case of `Cc1ccc(-c2nc3c(s2)-c2ccc([C@H]4CC[C@](N)(CO)C4)cc2CC3)cc1`, the Activity in [3] is listed as 9.3%; in series [6] it was 2.1%. The concentration was found to be 48 nM in [4] and 37 nM in series [7]. The Drug metabolism in [5] was found to be 12 nM; in [8], 19 nM. Further, the half-life in series [12] was 6 h.

In turn, `CCCCSc1nc2c(s1)-c1ccc([C@H]3CC[C@](N)(COP(=O)(O)O)C3)cc1CC2` gave an Emax in series [1] of 58%. Moreover, the Activity result in [13] and in series [14] was “Toxic” in each case.

As to `CCCCOc1nc2c(s1)-c1ccc([C@H]3CC[C@](N)(COP(=O)(O)O)C3)cc1CC2`, the maximal response (Emax) in series [1] was determined as 58%. Further, the Activity in series [13] was found to be 16%; in [14] it was 36%.

In series [1], `CCCCCCCc1nc2c(s1)-c1ccc([C@H]3CC[C@](N)(COP(=O)(O)O)C3)cc1CC2` had an Emax of 98%.

`CCCCNc1nc2c(s1)-c1ccc([C@H]3CC[C@](N)(CO)C3)cc1CC2`: the Activity in [3] worked out at 37%; in series [6] it was 0%. In [4], the concentration came to 33 nM. Besides, the Drug metabolism was determined as 570 nM in series [5] and 190 nM in series [8].

For `CCCCCSc1nc2c(s1)-c1ccc([C@H]3CC[C@](N)(CO)C3)cc1CC2`, the results for the Activity in series [3], in series [6] and in series [9] were 72%, 76% and 44%, respectively. For the same compound, the concentration was 87 nM in series [4], 16 nM in series [7] and < 5 nM in series [10]. Besides, the figures for the Drug metabolism in [5], in series [8] and in [11] were 43 nM, 10 nM and < 5 nM, respectively. Also, the half-life in series [12] was 5 h.

Consider `CCCCCCOc1nc2ccc3cc([C@H]4CC[C@](N)(CO)C4)ccc3c2s1`, for which the results for the Activity in [3], in [6] and in [9] were 73%, 83% and 86%, respectively. Besides, the concentration in series [4] came to 81 nM; in series [7], 78 nM; in series [10] it was 41 nM. The Drug metabolism is given as 260 nM in [5], 250 nM in series [8] and 160 nM in [11]. In series [12], this compound showed a half-life of 41 h.

As for `CCCCN(C)c1nc2c(s1)-c1ccc([C@H]3CC[C@](N)(CO)C3)cc1CC2`, the Activity in series [3] turned out to be 30%; in series [6], 27%; in series [9] it was 4.4%. The concentration in series [4] was 110 nM; in series [7], 18 nM; in series [10] it was 4.1 nM. The half-life in [12] is 9 h.

In series [1], `CCCc1nc2c(s1)-c1ccc([C@H]3CC[C@](N)(COP(=O)(O)O)C3)cc1CC2` showed an Emax of 79%.

In series [1], `CCCCNc1nc2c(s1)-c1ccc([C@H]3CC[C@](N)(COP(=O)(O)O)C3)cc1CC2` had a pEC50 of 6.89 and an Emax of 49%.

`CCCc1nc2c(s1)-c1ccc([C@H]3CC[C@](N)(CO)C3)cc1CC2`: the Activity is listed as 41% in series [3] and 0% in [6]. In addition, the concentration is 110 nM in series [4] and < 19 nM in series [7]. The Drug metabolism in series [5] is recorded as 79 nM; in [8], < 10 nM. Besides, the half-life in [12] was < 2 h.

The compound `CCCCCCOc1nc2c(s1)-c1ccc([C@H]3CC[C@](N)(COP(=O)(O)O)C3)cc1CC2` showed an Emax in series [1] of 100%.

`CCCCOc1nc2ccc3cc([C@H]4CC[C@](N)(CO)C4)ccc3c2s1`: the results for the Activity in [3], in series [6] and in [9] were 65%, 77% and 59%, respectively. The concentration in [4] worked out at 28 nM; in [7] it was 21 nM; in [10], 12 nM. Further, the Drug metabolism is on record as 5.1 nM in series [5], < 5 nM in series [8] and < 5 nM in series [11]. This compound also showed a half-life in series [12] of 14 h.

With `CCCCCCCc1nc2c(s1)-c1ccc([C@H]3CC[C@](N)(CO)C3)cc1CC2`, the Activity in series [3] was 40%; in series [6], 77%; in series [9] it was 80%. In addition, the concentration was 66 nM in series [4], 110 nM in series [7] and 43 nM in series [10]. Also, the Drug metabolism in series [5] turned out to be 63 nM; in series [8], 300 nM; in series [11], 150 nM. The half-life in [12] was > 50 h.

Consider `CCCCSc1nc2ccc3cc([C@H]4CC[C@](N)(CO)C4)ccc3c2s1`, for which the Activity came out at 69% in series [3], 75% in series [6] and 59% in series [9]. Besides, the concentration in series [4] is 15 nM; in [7], 8 nM; in [10], < 5 nM. For the same compound, the figures for the Drug metabolism in series [5], in series [8] and in [11] were 10 nM, 8.1 nM and < 5 nM, respectively. In [12], this compound gave a half-life of 6 h.

`CCCCCOc1nc2ccc3cc([C@H]4CC[C@](N)(CO)C4)ccc3c2s1`: the results for the Activity in series [3], in series [6] and in series [9] were 80%, 80% and 68%, respectively. Besides, the concentration in series [4] was found to be 31 nM; in series [7], 17 nM; in series [10] it was 8.3 nM. The compound further gave a half-life in series [12] of 35 h.

Consider `CCCCCCOc1nc2c(s1)-c1ccc([C@H]3CC[C@](N)(CO)C3)cc1CC2`, for which the Activity was determined as 66% in series [3], 82% in [6] and 82% in [9]. The concentration in [4] worked out at 72 nM; in series [7], 31 nM; in series [10] it was 17 nM. Moreover, the Drug metabolism in series [5] was 62 nM; in series [8] it was < 5 nM; in series [11], < 5 nM. Besides, the half-life in series [12] is 25 h.

Consider `CCCCCCc1nc2c(s1)-c1ccc([C@H]3CC[C@](N)(CO)C3)cc1CC2`, for which the values for the Activity in series [3], in [6] and in series [9] were 59%, 82% and 74%, respectively. In addition, the concentration was 110 nM in series [4], 66 nM in series [7] and < 10 nM in [10]. Also, the figures for the Drug metabolism in series [5], in series [8] and in [11] were 140 nM, 160 nM and 50 nM, respectively. This compound also showed a half-life in series [12] of 35 h.

On to `CCCCCOc1nc2c(s1)-c1ccc([C@H]3CC[C@](N)(CO)C3)cc1CC2`, for which the Activity in [3] worked out at 67%; in [6] it was 80%; in [9] it was 59%. Also, the concentration is 81 nM in series [4], 29 nM in series [7] and 12 nM in [10]. Also, the Drug metabolism is listed as 71 nM in series [5], 26 nM in series [8] and < 5 nM in series [11]. In series [12], the half-life was 21 h.

In the case of `COc1cccc(-c2nc3c(s2)-c2ccc([C@H]4CC[C@](N)(CO)C4)cc2CC3)c1`, the Activity in series [3] was found to be 31%; in [6] it was 63%; in [9], 30%. Besides, the concentration was 97 nM in series [4], 68 nM in series [7] and < 5 nM in [10]. In addition, the Drug metabolism was 39 nM in [5], < 5 nM in series [8] and < 5 nM in series [11]. The same compound had a half-life in series [12] of 4 h.
